TDP2 absorb – TDP2 (human) inhibition, absorbance primary screen. O95551. recombinant TDP2, T5PNP hydrolysis, p-nitrophenol absorbance 415 nm. inhibition, % at 12.8 µM. 370,000 tested, 0.34% active. AID 720702;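 active = inhibition above the mean of all tested compounds plus 3 SD, set per campaign, cut at about 25% in these data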;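 also: 0% = DMSO with enzyme and 100% = buffer with substrate but no TDP2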
Target sequence (O95551 whole entry, looked up): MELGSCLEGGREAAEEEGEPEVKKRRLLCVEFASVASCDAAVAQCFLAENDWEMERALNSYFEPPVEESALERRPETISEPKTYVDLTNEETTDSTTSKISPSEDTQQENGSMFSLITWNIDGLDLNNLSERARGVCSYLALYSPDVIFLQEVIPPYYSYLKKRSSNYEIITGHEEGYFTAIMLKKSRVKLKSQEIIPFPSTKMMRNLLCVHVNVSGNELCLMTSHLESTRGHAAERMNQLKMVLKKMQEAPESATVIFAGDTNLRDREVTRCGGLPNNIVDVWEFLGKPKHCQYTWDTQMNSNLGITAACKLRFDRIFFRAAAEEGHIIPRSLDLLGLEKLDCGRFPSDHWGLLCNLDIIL
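Assay system: recombinant human TDP2 / Reagent: T5PNP substrate at 5 mM, a TopII-DNA adduct mimic / Measured by: epi absorbance from released p-nitrophenol / Evaluation: % inhibition relative to enzyme-containing and enzyme-free wells / Control set: enzyme-free and DMSO wells / Replicates: each compound tested once, singlicate / Schedule: enzyme reaction with compound for 2 h at 37 °C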
MBD2 inh – blocks human MBD2 binding to methylated DNA; Q9UBB5; TR-FRET, MBD2 binding to methylated oligonucleotide; inhibition, % at 4.4 µM; 370,000 tested, 0.31% active; in the data active = inhibition above about 13%
UHRF1 MBD2 ctr – blocks human UHRF1 binding to methylated DNA. Q96T88. UHRF1 binding to methylated oligo, TR-FRET. inhibition, % at 4.4 µM. 370,000 tested, 0.75% active. AID 687016;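 also: UHRF1 SRA domain binding a hemimethylated CpG hairpin DNA probe; 0% = median of test compound wells and 100% = reference inhibitor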
LEDGF integ inh – blocks HIV-1 LEDGF/p75-dependent DNA integration; 370,000 tested, 0.64% active; inhibition, % at 3.7 µM; TR-FRET IN-LEDGF/p75 DNA integration, Eu/Cy5;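 active = inhibition above the screen-wide mean plus 3 SD, cut at about 13% in these data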;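 also: signal is the Cy5 over europium emission ratio at 671 and 618 nm; 0% = plate median of compound wells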
UHRF1 ctr MBD2 – UHRF1 methyl-oligo binding inhibition as MBD2 counter-screen. shares compounds with MBD2 inh. UHRF1 binding to methylated oligonucleotide, TR-FRET. inhibition, % at 4.4 µM. 1,000 tested, 25% active. AID 720530;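 also: UHRF1 SRA domain binding a labeled hemimethylated CpG hairpin DNA; 0% = vehicle only and 100% = reference inhibitor with vehicle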
MBD2 confirm – confirmation of human MBD2-DBD methylated oligonucleotide binding inhibitors | shares compounds with MBD2 inh | TR-FRET MBD2-DBD binding to methylated oligonucleotide | inhibition, % at 4.4 µM | 1,000 tested, 26% active | AID 720531; in the data active = inhibition above about 14%
TDP2 confirm – human TDP2 inhibition, confirmation. shares compounds with TDP2 absorb. recombinant human TDP2, absorbance read-out. inhibition, % at 12.8 µM. 1,100 tested, 22% active. AID 743263; in the data active = inhibition above about 25%;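 also: 0% = vehicle with enzyme and 100% = no enzyme buffer only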
IN multimer act – activates HIV-1 integrase multimerization in LEDGF counter-screen; shares compounds with LEDGF integ inh; TR-FRET HIV-1 integrase multimerization, biochemical; activation, % at 7.7 µM; 2,000 tested, 17% active; in the data active = activation above about 8.9%
TRFRET interf – optically interferes with TR-FRET readout in LEDGF counter-screen; 2,000 tested, under 10 active; inhibition, % at 7.7 µM; shares compounds with LEDGF integ inh; TR-FRET optical interference counterscreen, HIV-1 IN multimerization;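 active = inhibition above the mean over all tested compounds plus 3 SD, which no compound reached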;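 also: 0% = integrase with antibodies and DMSO and 100% = antibodies without integrase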
IN-LEDGF confirm – LEDGF/p75-dependent HIV-1 integration inhibition, confirmation. shares compounds with LEDGF integ inh. AID 1053136. TR-FRET LEDGF/p75-dependent HIV-1 integration, biochemical. 2,000 tested, 36% active. inhibition, % at 3.7 µM; in the data active = inhibition above about 14%
Active calls of the source: *; / = no result given; ! = not confirmed by another sample. Shown are actives, neighbours in structure and some others; about 1.6% of the full set was active somewhere. Rule as the data show it, unless noted: active = inhibition above about 21%; inactive = the rest.

SMILES	TDP2 absorb	MBD2 inh	UHRF1 MBD2 ctr	LEDGF integ inh	TDP2 confirm	others
COC(=O)C1=C(c2ccc3ccccc3c2)C[C@@H]2CC[C@H]1N2C(=O)NCc1ccco1	-19	1	2	2	/
NC(Cc1ccc(N(CCCl)CCCl)cc1)C(=O)O (stereo unspecified)	4	-3	1	-6	/
CC(C)CCNC(=O)c1c(N)n(Cc2ccc3c(c2)OCO3)c2nc3ccccc3nc12	45*	-7	2	5	-6
CC(C)CNC(=O)c1c(N)n(Cc2ccc3c(c2)OCO3)c2nc3ccccc3nc12	4	0	-6	0	/
C/C(=N\NC(=O)c1ccncc1)c1c(O)n(Cc2ccccc2)c(=O)[nH]c1=O	-14	-5	-2	1	/
Nc1c(C(=O)OCC2CCCO2)c2nc3ccccc3nc2n1Cc1cccs1 (stereo unspecified)	31*	-7	-8	11	7
O=C1NC(=O)C(Sc2ccccc2[N+](=O)[O-])C(=O)N1	51*	-2	-1	4	33*
O=C1CC(c2cccnc2)=NN1c1ccccc1	46*	4	13	11	12
COc1ccc(CCNC2CCCCCC2)cc1	-3	-4	1	0	/
NNc1n[nH]c(=S)n1N	33*	1	1	-3	-5
Cc1ccccc1[N+](=O)[O-]	-1	-5	-3	1	/
O=c1[nH]c(=O)n(Cc2ccccc2)c(O)c1C=NCCN1CCOCC1	-6	-1	-1	4	/
COC(=O)C1=C(c2c(C)noc2C)C[C@@H]2CC[C@H]1N2C(=O)N1CCCC1	-4	1	4	1	/
O=c1c2ccccc2nc(/C=C/c2ccccc2O)n1-c1ccccc1O	30*	-1	-4	0	4
CCOC(=O)C1(CCOc2ccccc2)CCN(Cc2ccccc2OC)CC1	-19	-1	2	-4	/
COc1cc(/C=C2\C(=O)NC(=O)N(c3ccccc3)C2=O)c([N+](=O)[O-])cc1OC	25*	1	-9	4	9
CN1CCN(c2ccc([N+](=O)[O-])c3no[n+]([O-])c23)CC1	25*	-29	-27	1	26*
COC1CCCCC1NCCc1ccccc1 (stereo unspecified)	26*	-1	-1	-3	-2
Cn1c(O)c(/C=N/N2CCCCC2)c(=O)[nH]c1=O	0	-9	-5	1	/
S=P1(Oc2ccccc2)Nc2ccccc2N1	8	-3	-2	-1	/
C=C1C[C@]2(O)[C@@]3(C)CCC(=O)C(C)(C)C3=C(O)C(=O)[C@@]2(C)[C@@H]2C(=O)O[C@@](C)(C(=O)OC)C(=O)[C@@]12C	-10	3	2	-2	/
CC(C)OC1CCCC(O)C1CC(=O)O (stereo unspecified)	-4	-1	-2	5	/
CCOC(=O)c1c(NS(=O)(=O)c2ccccc2)n(CCCOC)c2nc3ccccc3nc12	91*	8	13	20*	73*
N#Cc1ccc2nc(-c3ccc(CN4CCC(n5c(=O)[nH]c6ccccc65)CC4)cc3)c(-c3ccccc3)nc2c1	-8	0	0	-3	/
O=c1cc(C2CCNCC2)[nH][nH]1	56*	7	13	19*	5	IN multimer act=-3;TRFRET interf=9;IN-LEDGF confirm=-6
SMILES	TDP2 absorb	MBD2 inh	UHRF1 MBD2 ctr	LEDGF integ inh	TDP2 confirm	others
CN1C[C@H](CNC(=O)OCc2ccccc2)C[C@@H]2c3cccc4c3c(cn4C)C[C@H]21	0	-9	-3	7	/
O=C1C(=O)c2ccccc2-c2ccccc21	68*	11	-10	-54	90*
CCCCNC(=O)c1c(N)n(CCCOC)c2nc3ccccc3nc12	36*	0	4	1	1
O=[N+]([O-])c1ccc(N(CCO)CCO)c2c1no[n+]2[O-]	8	-27	-23	10	/
CNc1ccc2oc(C[C@H]3O[C@@]4(CC[C@H]3C)O[C@H]([C@H](C)C(=O)c3ccc[nH]3)[C@H](C)C[C@H]4C)nc2c1C(=O)O	29*	-4	-5	11	-6
C[C@@H]1CC2C3CC=C4C[C@@H](O)CC[C@]4(C)C3CC[C@]2(C)[C@H]1O (stereo partly specified)	-3	1	0	0	/
NC1CC2CCCCC2CC1(O)c1ccccc1 (stereo unspecified)	-3	0	-4	-5	/
C/C(=N\NC(=O)c1ccccc1O)c1c(O)n(Cc2ccccc2)c(=O)[nH]c1=O	28*	-7	-4	2	4
O=C1NCN(c2ccccc2)C12CCN(C(CCc1ccccc1)c1nnnn1-c1ccc3c(c1)OCCO3)CC2 (stereo unspecified)	2	2	-3	1	/
O=C1C(=O)c2cccc3cccc1c23	6	-6	-18	4	/
CC[C@@H](CO)NC(=O)[C@@H]1C=C2c3cccc4c3c(cn4C)C[C@H]2N(C)C1	31*!	5	17	25*!	22	IN multimer act=2;TRFRET interf=-7;IN-LEDGF confirm=14*
CC1(C)CC(=O)C(C2(O)C(=O)NC(=O)NC2=O)=C(O)C1	53*	-5	-8	-1	50*
C[C@H]1CC[C@H]2NCCN[C@H]2C1	-6	4	3	-1	/
NC(=O)c1ccc(N=Cc2c(O)n(Cc3ccco3)c(=O)[nH]c2=O)cc1	11	23*	60*	57*	/	UHRF1 ctr MBD2=18;MBD2 confirm=22*;IN multimer act=12*;TRFRET interf=-60;IN-LEDGF confirm=50*
O=C1CC(=O)N(Cc2ccccc2)C(=S)N1	32*	2	0	4	9
CCCNC1=C(C)C(=O)C2=C(C1=O)C(COC(N)=O)[C@]1(OC)C3NC3CN21 (stereo partly specified)	-1	18*	60*	53*	/	UHRF1 ctr MBD2=2;MBD2 confirm=0;IN multimer act=19*;TRFRET interf=-67;IN-LEDGF confirm=63*
COc1cc2c(cc1OC)-c1c(OC)c(OC)cc3c1[C@H](C2)N(C)CC3	74*	20*	41*	26*	56*	UHRF1 ctr MBD2=18;MBD2 confirm=10;IN multimer act=2;TRFRET interf=-8;IN-LEDGF confirm=25*
Cc1ccccc1C(=O)N1Cc2ccccc2-n2nncc2C1	-4	-7	-2	1	/

Compound activity as filed in PubChem.
